In ChEMBL document CHEMBL1132295, “Novel euglycemic and hypolipidemic agents. 4. Pyridyl- and quinolinyl-containing thiazolidinediones” (1999):

Key:
Mus musculus [1] = test: Percentage reduction in plasma glucose after 6 days p.o. dosing at 30 mg/kg in db/db mice.; assay type: functional; settings: route oral
Procedure, shortened: (§1)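 Male C57BL/KsJ-db/db mice, 8 weeks old, 4–6 per group, given compound orally once daily for 6 days; vehicle controls received 0.5% CMC (10 mL/kg); rosiglitazone 30 mg/kg as standard. On the last day, retro-orbital blood was taken 1 h post-dose. Plasma glucose and triglyceride were measured by kits. % reduction = [1 − (TT/OT)/(TC/OC)] × 100, using day-0 and control values; mean ± SE, ANOVA, P<0.05.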

Mus musculus [2] = test: Compound was administered at a dose of 10 mg/kg/day to evaluate the percentage reduction in plasma triglyceride (TG) after 14 days of treatment in db/db mice via oral gavage.
Mus musculus [3] = test: Compound was administered at a dose of 30 mg/kg/day to evaluate the percentage reduction in plasma triglyceride (TG) after 6 days of treatment in db/db mice via oral gavage.; assay type: functional; procedure, shortened: as §1
Mus musculus [4] = test: Compound was administered at a dose of 3 mg/kg/day to evaluate the percentage reduction in plasma triglyceride (TG) after 14 days of treatment in db/db mice via oral gavage.
Mus musculus [5] = test: Compound was administered at a dose of 10 mg/kg/day to evaluate the percentage reduction in plasma glucose(PG) after 14 days of treatment in db/db mice via oral gavage.
Mus musculus [6] = test: Compound was administered at a dose of 3 mg/kg/day to evaluate the percentage reduction in plasma glucose(PG) after 14 days of treatment in db/db mice via oral gavage.
Mus musculus [7] = test: Compound was administered at a dose of 100 mg/kg/day to evaluate the percentage reduction in plasma glucose(PG) after 6 days of treatment in db/db mice via oral gavage.; assay type: functional; procedure, shortened: as §1
Mus musculus [8] = test: Compound was administered at a dose of 100 mg/kg/day to evaluate the percentage reduction in plasma triglyceride (TG) after 6 days of treatment in db/db mice via oral gavage; Not significant.; assay type: functional, organism-based; procedure, shortened: as §1
Mus musculus [9] = test: Compound was administered at a dose of 10 mg/kg/day to evaluate the percentage reduction in plasma glucose(PG) after 14 days of treatment in ob/ob mice via oral gavage.
Mus musculus [10] = test: Compound was administered at a dose of 1 mg/kg/day to evaluate the percentage reduction in plasma glucose(PG) after 14 days of treatment in ob/ob mice via oral gavage.
Mus musculus [11] = test: Compound was administered at a dose of 3 mg/kg/day to evaluate the percentage reduction in plasma glucose(PG) after 14 days of treatment in ob/ob mice via oral gavage.
Mus musculus [12] = test: Compound was administered at a dose of 30 mg/kg/day to evaluate the percentage reduction in plasma triglyceride (TG) after 6 days of treatment in db/db mice via oral gavage; Not significant.; assay type: functional, organism-based; procedure, shortened: as §1
Mus musculus [13] = test: Compound was administered at a dose of 100 mg/kg/day to evaluate the percentage reduction in plasma triglyceride (TG) after 6 days of treatment in db/db mice via oral gavage.; assay type: functional; procedure, shortened: as §1
Mus musculus [14] = test: Compound was administered at a dose of 3 mg/kg/day to evaluate the percentage reduction in plasma triglyceride (TG) after 14 days of treatment in ob/ob mice via oral gavage.
Mus musculus [15] = test: Compound was administered at a dose of 30 mg/kg/day to evaluate the percentage reduction in plasma triglyceride (TG) after 14 days of treatment in ob/ob mice via oral gavage.
Mus musculus [16] = test: Compound was administered at a dose of 10 mg/kg/day to evaluate the percentage reduction in plasma triglyceride (TG) after 14 days of treatment in ob/ob mice via oral gavage.
Mus musculus [17] = test: Compound was administered at a dose of 1 mg/kg/day to evaluate the percentage reduction in plasma triglyceride (TG) after 14 days of treatment in ob/ob mice via oral gavage.
Mus musculus [18] = test: Compound was administered at a dose of 30 mg/kg/day to evaluate the percentage reduction in plasma glucose(PG) after 14 days of treatment in ob/ob mice via oral gavage.
Mus musculus [19] = test: Compound was administered at a dose of 20 mg/kg/day to evaluate the percentage reduction in plasma glucose(PG) after 14 days of treatment in db/db mice via oral gavage.
Mus musculus [20] = test: Compound was administered at a dose of 20 mg/kg/day to evaluate the percentage reduction in plasma triglyceride (TG) after 14 days of treatment in db/db mice via oral gavage.
Mus musculus [21] = test: Compound was administered at a dose of 100 mg/kg/day to evaluate the percentage reduction in plasma glucose(PG) after 6 days of treatment in db/db mice via oral gavage; Not significant.; assay type: functional, organism-based; procedure, shortened: as §1

SMILES: CN(CCOc1ccc(CC2SC(=O)NC2=O)cc1)c1ccccn1 (stereo in doubt; form 1) [ROSIGLITAZONE]
- Reduction (Mus musculus [1]; 30 mg/kg): 64.6%
- Reduction (Mus musculus [2]): 35.25%
- Reduction (Mus musculus [3]): 41%
- Reduction (Mus musculus [4]): 47%
- Reduction (Mus musculus [5]): 47.25%
- Reduction (Mus musculus [6]): 41.6%

SMILES: O=C1NC(=O)C(Cc2ccc(OC[C@@H]3CCCN3c3ccccn3)cc2)S1 (stereo partly drawn)
- Reduction (Mus musculus [1]): 52.25%
- Reduction (Mus musculus [3]): 65.5%

SMILES: O=C1NC(=O)/C(=C/c2ccc(OC[C@@H]3CCCN3c3ccc4ccccc4n3)cc2)S1
- Reduction (Mus musculus [7]): 63.75%
- Reduction (Mus musculus [8]): Not significant

SMILES: O=C1[N-]C(=O)C(Cc2ccc(OCC3CN(c4ccccn4)CCO3)cc2)S1.[Na+] (stereo not drawn)
- Reduction (Mus musculus [1]): 63.5%
- Reduction (Mus musculus [2]): 39%
- Reduction (Mus musculus [3]): 56.75%
- Reduction (Mus musculus [9]): 39.8%
- Reduction (Mus musculus [10]): 30%
- Reduction (Mus musculus [4]): 39.25%
- Reduction (Mus musculus [5]): 66%
- Reduction (Mus musculus [11]): 35.6%
- Reduction (Mus musculus [6]): 34.67%

SMILES: O=C1NC(=O)C(Cc2ccc(OCC3CN(c4ccccn4)CCO3)cc2)S1 (stereo not drawn) [listing 1 of 2 here]
- Reduction (Mus musculus [12]): Not significant

SMILES: Cl.O=C1NC(=O)C(Cc2ccc(OC[C@@H]3CCCN3c3ccc4ccccc4n3)cc2)S1 (stereo partly drawn)
- Reduction (Mus musculus [1]): 15.75%

SMILES: Cl.O=C1NC(=O)C(Cc2ccc(OC[C@@H]3CCCN3c3ccccn3)cc2)S1 (stereo partly drawn)
- Reduction (Mus musculus [1]): 50.5%
- Reduction (Mus musculus [3]): 50.5%

SMILES: O=C1[N-]C(=O)C(Cc2ccc(OC[C@@H]3CCCN3c3ccccn3)cc2)S1.[Na+] (stereo partly drawn)
- Reduction (Mus musculus [1]): 65.5%

SMILES: Cc1cc(N2CCC[C@H]2COc2ccc(CC3SC(=O)NC3=O)cc2)nc2ccccc12 (stereo partly drawn)
- Reduction (Mus musculus [1]): 40.5%
- Reduction (Mus musculus [3]): 66.25%

SMILES: CN(CCOc1ccc(/C=C2\SC(=O)NC2=O)cc1)c1ccccn1
- Reduction (Mus musculus [7]): 55.5%
- Reduction (Mus musculus [13]): 35%

SMILES: O=C1NC(=O)C(Cc2ccc(OC[C@@H]3CCCN3c3ccc4ccccc4n3)cc2)S1 (stereo partly drawn) [listing 1 of 2 here]
- Reduction (Mus musculus [12]): Not significant

SMILES: O=C(O)/C=C\C(=O)O.O=C1NC(=O)/C(=C/c2ccc(OC[C@@H]3CCCN3c3ccccn3)cc2)S1
- Reduction (Mus musculus [1]): 63.6%
- Reduction (Mus musculus [14]): 59%
- Reduction (Mus musculus [2]): 78.4%
- Reduction (Mus musculus [15]): 68.5%
- Reduction (Mus musculus [16]): 41.5%
- Reduction (Mus musculus [17]): 65.75%
- Reduction (Mus musculus [3]): 66.4%
- Reduction (Mus musculus [9]): 69.25%
- Reduction (Mus musculus [18]): 73%
- Reduction (Mus musculus [10]): 52.4%
- Reduction (Mus musculus [4]): 75%
- Reduction (Mus musculus [5]): 49.6%
- Reduction (Mus musculus [11]): 40.25%
- Reduction (Mus musculus [6]): 12.75%

SMILES: Cc1cc(N2CCC[C@H]2COc2ccc(CC3SC(=O)NC3=O)cc2)nc2ccccc12.O=C(O)/C=C\C(=O)O (stereo partly drawn)
- Reduction (Mus musculus [3]): 53%

SMILES: O=C(O)/C=C\C(=O)O.O=C1NC(=O)C(Cc2ccc(OC[C@@H]3CCCN3c3ccccn3)cc2)S1 (stereo partly drawn)
- Reduction (Mus musculus [19]): 41.25%
- Reduction (Mus musculus [1]): 62.5%
- Reduction (Mus musculus [20]): 34.5%
- Reduction (Mus musculus [3]): 44.75%
- Reduction (Mus musculus [4]): 41.5%
- Reduction (Mus musculus [6]): 8.5%

SMILES: Cl.O=C1NC(=O)/C(=C/c2ccc(OCC3CN(c4ccccn4)CCO3)cc2)S1 (stereo not drawn)
- Reduction (Mus musculus [1]): 35.5%

SMILES: O=C1[N-]C(=O)C(Cc2ccc(OC[C@@H]3CCCN3c3ccc4ccccc4n3)cc2)S1.[Na+] (stereo partly drawn)
- Reduction (Mus musculus [1]): 61.5%
- Reduction (Mus musculus [3]): 24.75%

SMILES: O=C1NC(=O)/C(=C\c2ccc(OC[C@@H]3CCCN3c3ccccn3)cc2)S1
- Reduction (Mus musculus [7]): 57%
- Reduction (Mus musculus [13]): 77.75%

SMILES: Cc1cc(N2CCC[C@H]2COc2ccc(CC3SC(=O)[N-]C3=O)cc2)nc2ccccc12.[Na+] (stereo partly drawn)
- Reduction (Mus musculus [1]): 30.25%
- Reduction (Mus musculus [3]): 58.5%

SMILES: O=C1NC(=O)C(Cc2ccc(OCC3CN(c4ccccn4)CCO3)cc2)S1 (stereo not drawn) [listing 2 of 2 here]
- Reduction (Mus musculus [1]): 57.5%

SMILES: O=C1NC(=O)/C(=C/c2ccc(OCC3CCN(c4ccccn4)CC3)cc2)S1
- Reduction (Mus musculus [21]): Not significant
- Reduction (Mus musculus [13]): 27.33%

SMILES: CN(CCOc1ccc(CC2SC(=O)NC2=O)cc1)c1ccccn1 (stereo in doubt; form 2) [ROSIGLITAZONE]
- Reduction (Mus musculus [1]; 30 mg/kg): 35%
- Reduction (Mus musculus [3]): 40.21%

SMILES: O=C1NC(=O)/C(=C/c2ccc(OC3CCN(c4ccccn4)CC3)cc2)S1
- Reduction (Mus musculus [7]): 38%
- Reduction (Mus musculus [13]): 40.25%

SMILES: O=C1NC(=O)/C(=C/c2ccc(OCC3CN(c4ccccn4)CCO3)cc2)S1 (stereo not drawn) [listing 1 of 2 here]
- Reduction (Mus musculus [7]): 55.25%
- Reduction (Mus musculus [13]): 52.5%

SMILES: O=C1[N-]C(=O)/C(=C/c2ccc(OC[C@@H]3CCCN3c3ccccn3)cc2)S1.[Na+]
- Reduction (Mus musculus [1]): 56.5%
- Reduction (Mus musculus [3]): 56%

SMILES: O=C1NC(=O)/C(=C/c2ccc(OCCN3CCN(c4ccccn4)CC3)cc2)S1
- Reduction (Mus musculus [7]): 35.75%
- Reduction (Mus musculus [13]): 69.75%

SMILES: Cl.O=C1NC(=O)/C(=C/c2ccc(OC[C@@H]3CCCN3c3ccccn3)cc2)S1
- Reduction (Mus musculus [1]): 70.8%
- Reduction (Mus musculus [14]): 39.33%
- Reduction (Mus musculus [2]): 43.8%
- Reduction (Mus musculus [15]): 53%
- Reduction (Mus musculus [16]): 35%
- Reduction (Mus musculus [17]): 46.6%
- Reduction (Mus musculus [3]): 31.7%
- Reduction (Mus musculus [9]): 42.4%
- Reduction (Mus musculus [18]): 37.2%
- Reduction (Mus musculus [10]): 18.8%
- Reduction (Mus musculus [5]): 61%
- Reduction (Mus musculus [11]): 50.2%
- Reduction (Mus musculus [6]): 53.8%

SMILES: Cc1cc(N2CCC[C@H]2COc2ccc(CC3SC(=O)NC3=O)cc2)nc2ccccc12.Cl (stereo partly drawn)
- Reduction (Mus musculus [1]): 25.25%
- Reduction (Mus musculus [3]): 42%

SMILES: O=C1NC(=O)/C(=C/c2ccc(OCC3CN(c4ccccn4)CCO3)cc2)S1 (stereo not drawn) [listing 2 of 2 here]
- Reduction (Mus musculus [12]): Not significant

SMILES: O=C1NC(=O)C(Cc2ccc(OC[C@@H]3CCCN3c3ccc4ccccc4n3)cc2)S1 (stereo partly drawn) [listing 2 of 2 here]
- Reduction (Mus musculus [1]): 72.25%
- Reduction (Mus musculus [3]): 49%
